According to ChEMBL document CHEMBL1139880, “Potent and selective agonists of human melanocortin receptor 5: cyclic analogues of alpha-melanocyte-stimulating hormone” (J Med Chem, 2007):
Starred links: 1 amine or outer side, 2 acyl side, 3 side chain; linkers in the order of their positions; H or OH if unused. Positions of bridges follow the written chain, without caps; N, C: chain ends. Non-standard residues stand in square brackets, D forms with d. Residues, ends and D or L forms follow the SMILES beside them. ξ: configuration not given here. X2 = O=C([C@@H](Cc1ccc(Cc2ccccc2)cc1)N[*:1])[*:2]; Oic(3aξ,7aξ) = O=C(O)[C@@H]1CC2CCCCC2N1; Pip = O=C(O)[C@@H]1CCCCN1; Nle = CCCC[C@H](N)C(=O)O

What was measured:
[1] = biological target: T1, Melanocyte-stimulating hormone receptor (Homo sapiens, UniProt Q01726); experiment: Agonist activity at human melanocortin receptor 1b expressed in CHO cells assessed as cAMP accumulation; type: functional, cell-based
T1 sequence (Q01726 whole entry): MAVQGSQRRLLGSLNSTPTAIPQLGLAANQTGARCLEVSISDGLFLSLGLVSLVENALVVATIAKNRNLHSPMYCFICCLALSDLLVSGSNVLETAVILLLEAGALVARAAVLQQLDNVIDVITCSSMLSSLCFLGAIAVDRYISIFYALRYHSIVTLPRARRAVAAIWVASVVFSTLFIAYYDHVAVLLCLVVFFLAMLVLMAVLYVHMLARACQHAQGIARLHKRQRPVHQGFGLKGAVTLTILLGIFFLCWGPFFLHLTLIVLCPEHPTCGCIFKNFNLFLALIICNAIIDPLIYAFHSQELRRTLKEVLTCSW
Method in brief: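 Dissociated CHO cells were spun 5 min and resuspended in Earle's balanced salt solution with 10 mM HEPES pH 7.5, 5 mM MgCl2, 1 mM glutamine and 1 mg/mL BSA. They were incubated 40 min at room temperature with compound (0.003–5000 nM) plus 0.6 mM IBMX, then lysed with 0.1 M HCl. cAMP was measured by Flashplate cAMP assay.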

[2] = biological target: T1, Melanocyte-stimulating hormone receptor; experiment: Displacement of [125I]NDPalphaMSH from human cloned melanocortin receptor 1b expressed in CHO cells; type: cell-based
Melanocortin receptor 3 = Melanocortin receptor 3 (Homo sapiens, UniProt P41968); experiment: Displacement of [125I]NDPalphaMSH from human cloned MC3R expressed in CHO cells; type: cell-based
Sequence of Melanocortin receptor 3 (P41968 whole entry): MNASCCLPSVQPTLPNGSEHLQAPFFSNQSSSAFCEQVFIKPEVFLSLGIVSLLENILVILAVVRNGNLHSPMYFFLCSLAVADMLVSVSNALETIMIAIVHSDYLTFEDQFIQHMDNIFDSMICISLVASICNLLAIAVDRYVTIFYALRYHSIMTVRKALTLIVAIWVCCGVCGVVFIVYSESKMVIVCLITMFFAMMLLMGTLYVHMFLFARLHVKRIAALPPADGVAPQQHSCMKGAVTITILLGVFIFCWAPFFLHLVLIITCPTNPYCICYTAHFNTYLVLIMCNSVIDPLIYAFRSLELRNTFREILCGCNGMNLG

Melanocortin receptor 4 = Melanocortin receptor 4 (Homo sapiens, UniProt P32245); experiment: Displacement of [125I]NDPalphaMSH from human cloned MC4R expressed in CHO cells; type: cell-based
Sequence of Melanocortin receptor 4 (P32245 whole entry): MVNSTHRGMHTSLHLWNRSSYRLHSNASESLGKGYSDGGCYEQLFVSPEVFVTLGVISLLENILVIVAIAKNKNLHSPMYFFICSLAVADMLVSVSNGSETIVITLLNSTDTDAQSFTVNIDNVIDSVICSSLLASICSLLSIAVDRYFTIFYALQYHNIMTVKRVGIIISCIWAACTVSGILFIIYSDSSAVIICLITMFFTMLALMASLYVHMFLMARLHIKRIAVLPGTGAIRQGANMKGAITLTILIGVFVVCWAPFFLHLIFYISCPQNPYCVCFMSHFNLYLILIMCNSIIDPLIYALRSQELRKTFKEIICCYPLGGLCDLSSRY

Melanocortin receptor 5 [3] = biological target: T2, Melanocortin receptor 5 (Homo sapiens, UniProt P33032); experiment: Displacement of [125I]NDPalphaMSH from human cloned MC5R expressed in CHO cells; type: cell-based
T2 sequence (P33032 whole entry): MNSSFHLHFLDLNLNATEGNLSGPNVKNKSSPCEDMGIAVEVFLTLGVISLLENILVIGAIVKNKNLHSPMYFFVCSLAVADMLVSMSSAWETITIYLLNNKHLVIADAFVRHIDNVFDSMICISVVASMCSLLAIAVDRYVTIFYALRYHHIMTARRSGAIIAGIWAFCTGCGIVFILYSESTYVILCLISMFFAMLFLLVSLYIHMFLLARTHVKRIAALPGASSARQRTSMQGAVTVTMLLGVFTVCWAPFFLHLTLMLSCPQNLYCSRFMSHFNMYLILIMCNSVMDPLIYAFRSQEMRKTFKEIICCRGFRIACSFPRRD

Melanocortin receptor 5 [4] = biological target: T2, Melanocortin receptor 5; experiment: Agonist activity at human MC5R expressed in CHO cells assessed as cAMP accumulation; type: functional, cell-based

EC50 [1] | IC50 [2] | IC50 (Melanocortin receptor 3) | IC50 (Melanocortin receptor 4) | IC50 (Melanocortin receptor 5 [3]) | EC50 (Melanocortin receptor 5 [4]) | IC50 (Melanocortin receptor 3; cho) [µM] | IC50 ([2]; cho) [µM] | IC50 (Melanocortin receptor 5 [3]; cho) [nM] | SMILES
> 2500 nM | > 10 µM | – | – | – | – | – | – | – | CCCC[C@H](NC(C)=O)C(=O)N[C@H]1CC(=O)NCCCC[C@@H](C(N)=O)NC(=O)[C@H](Cc2c[nH]c3ccccc23)NC(=O)[C@@H]2CCCN2C(=O)[C@@H](Cc2ccc(O)cc2)NC(=O)[C@H](Cc2cnc[nH]2)NC1=O
– | > 10 µM | > 10 µM | > 10 µM | > 10000 nM | – | – | – | – | CCCC[C@H](NC(C)=O)C(=O)N[C@H]1CC(=O)NCCCC[C@@H](C(N)=O)NC(=O)[C@H](Cc2c[nH]c3ccccc23)NC(=O)[C@@H]2CCCN2C(=O)[C@@H](CCC(N)=O)NC(=O)[C@H](Cc2c[nH]cn2)NC1=O
350 nM (agonist) | 2.1 µM (antagonist) | 0.63 µM (antagonist) | 1 µM (antagonist) | 2.9 nM (antagonist) | 1.6 nM (agonist) | – | – | – | CCCC[C@H](NC(C)=O)C(=O)N[C@H]1CC(=O)NCCCC[C@@H](C(N)=O)NC(=O)[C@H](Cc2c[nH]c3ccccc23)NC(=O)[C@@H]2CCCN2C(=O)[C@@H](Cc2ccc(-c3ccccc3)cc2)NC(=O)[C@@H]2CCCN2C1=O
330 nM (agonist) | 4.9 µM (antagonist) | > 10 µM | 4.7 µM (antagonist) | 7.3 nM (antagonist) | 0.23 nM (agonist) | – | – | – | CCCC[C@H](NC(C)=O)C(=O)N[C@H]1CC(=O)NCCCC[C@@H](C(N)=O)NC(=O)[C@H](Cc2c[nH]c3ccccc23)NC(=O)[C@@H]2CCCCN2C(=O)[C@@H](Cc2ccc(-c3ccccc3)cc2)NC(=O)[C@H](C(C)C)NC1=O
– | > 10 µM | – | – | – | – | – | – | – | CCCC[C@H](NC(C)=O)C(=O)N[C@H]1CC(=O)NCCCC[C@@H](C(N)=O)NC(=O)[C@H](Cc2c[nH]c3ccccc23)NC(=O)[C@@H]2CCCN2C(=O)[C@@H](Cc2cnc[nH]2)NC(=O)[C@H](Cc2cnc[nH]2)NC1=O
> 1000 nM | 0.98 µM (antagonist) | – | – | – | – | – | – | – | CCCC[C@H](NC(C)=O)C(=O)N[C@H]1CC(=O)NCCCC[C@@H](C(N)=O)NC(=O)[C@H](Cc2c[nH]c3ccccc23)NC(=O)[C@@H]2CCCN2C(=O)[C@H](Cc2ccccc2)NC(=O)[C@H](Cc2cnc[nH]2)NC1=O
– | > 1 µM | > 1 µM | 1.6 µM (antagonist) | 24 nM (antagonist) | 31 nM (agonist) | – | – | – | CCCC[C@H](NC(C)=O)C(=O)N[C@H]1CC(=O)NCCCC[C@@H](C(N)=O)NC(=O)[C@H](Cc2c[nH]c3ccccc23)NC(=O)[C@@H]2CCCCN2C(=O)[C@@H](Cc2ccc(Cc3ccccc3)cc2)NC(=O)[C@@H]2CC3CCCCC3N2C1=O (stereo partly drawn) (Ac-[Nle]D[Oic(3aξ,7aξ)][X2][Pip]WK-NH2; lactam 2-7)
> 2500 nM | > 10 µM | > 10 µM | > 10 µM | > 10000 nM | – | – | – | – | CCCC[C@H](NC(C)=O)C(=O)N[C@H]1CC(=O)NCCCC[C@@H](C(N)=O)NC(=O)[C@H](Cc2c[nH]c3ccccc23)NC(=O)[C@@H]2CCCN2C(=O)[C@@H](CC2CCCCC2)NC(=O)[C@H](Cc2c[nH]cn2)NC1=O
28 nM (agonist) | 0.065 µM (antagonist) | 0.27 µM (antagonist) | 0.16 µM (antagonist) | 0.15 nM (antagonist) | 0.031 nM (agonist) | – | – | – | CCCC[C@H](NC(C)=O)C(=O)N[C@H]1CC(=O)NCCCC[C@@H](C(N)=O)NC(=O)[C@H](Cc2c[nH]c3ccccc23)NC(=O)[C@@H]2CCCCN2C(=O)[C@@H](Cc2ccc(-c3ccccc3)cc2)NC(=O)[C@@H]2CCCN2C1=O
89 nM (agonist) | 0.88 µM (antagonist) | – | – | – | – | – | – | – | CCCC[C@H](NC(C)=O)C(=O)N[C@H]1CC(=O)NCCCC[C@@H](C(N)=O)NC(=O)[C@H](Cc2c[nH]c3ccccc23)NC(=O)[C@@H]2CCCN2C(=O)[C@@H](Cc2ccc3ccccc3c2)NC(=O)[C@H](Cc2cnc[nH]2)NC1=O
> 500 nM | > 10 µM | > 10 µM | > 10 µM | 50 nM (antagonist) | 1 nM (agonist) | – | – | – | CCCC[C@H](NC(C)=O)C(=O)N[C@H]1CC(=O)NCCCC[C@@H](C(N)=O)NC(=O)[C@H](Cc2c[nH]c3ccccc23)NC(=O)[C@@H]2CCCCN2C(=O)[C@@H](Cc2ccc(-c3ccccc3)cc2)NC(=O)[C@H](C2CCCCC2)NC1=O
– | – | – | – | – | – | > 10 | > 10 | > 10000 | CCCC[C@H](NC(C)=O)C(=O)N[C@H]1CC(=O)NCCCC[C@@H](C(N)=O)NC(=O)[C@H](Cc2c[nH]c3ccccc23)NC(=O)[C@@H]2CCCN2C(=O)[C@H]2Cc3ccccc3CN2C(=O)[C@H](Cc2cnc[nH]2)NC1=O
– | > 1 µM | > 1 µM | 0.99 µM (antagonist) | 2.1 nM (antagonist) | 0.29 nM (agonist) | – | – | – | CCCC[C@H](NC(C)=O)C(=O)N[C@H]1CC(=O)NCCCC[C@@H](C(N)=O)NC(=O)[C@H](Cc2c[nH]c3ccccc23)NC(=O)[C@@H]2CCCCN2C(=O)[C@@H](Cc2ccc(-c3ccccc3)cc2)NC(=O)[C@H](c2ccccc2)NC1=O
